Assay results: ChEMBL document CHEMBL4689842, “EUbOPEN Chemogenomics Library wave 1” (2021)
Where “and” joins values, the source holds several entries; their conditions need not be identical. Equal values may be shown once.

System: HEK-293T
Assay: Multiplex assay against HEK293T;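 as to Population Tubulin-Different-Phenotype (%): share of the cells with healthy nuclei that show this phenotype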
Assay type: toxicity, cell-based
Details: human
Summary of the method: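 On a CQ1 microscope at 37°C and 5% CO2, live cells were imaged after compound addition. They had been stained at seeding with Hoechst33342, BioTracker Green Microtubule Cytoskeleton Dye, MitoTracker Red and Annexin V Alexa Fluor 680. CellPathfinder machine-learning gating assigned cells to Hoechst high-intensity objects or normal cells, normal cells to healthy, pyknosed or fragmented nuclei, and pyknosed cells to mitotic or apoptotic. Tubulin, mitochondrial-mass and membrane-permeability phenotypes are per cents of healthy-nucleus cells.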

[1] = 12 h, 1 µM, compound concentration 1 uM, replicate 1
[2] = 12 h, 1 µM, compound concentration 1 uM, replicate 2
[3] = 12 h, 10 µM, compound concentration 10 uM, replicate 1
[4] = 12 h, 10 µM, compound concentration 10 uM, replicate 2
[5] = 24 h, 1 µM, compound concentration 1 uM, replicate 1
[6] = 24 h, 1 µM, compound concentration 1 uM, replicate 2
[7] = 24 h, 10 µM, compound concentration 10 uM, replicate 1
[8] = 24 h, 10 µM, compound concentration 10 uM, replicate 2
[9] = 48 h, 10 µM, compound concentration 10 uM, replicate 1
[10] = 48 h, 10 µM, compound concentration 10 uM, replicate 2

## CNC(=O)c1nn(C)c2c1C(C)(C)Cc1cnc(Nc3ccc(N4CCN(C)CC4)cc3)nc1-2 [MILCICLIB]
[1]
  Population Apoptotic (%): 28%
  Population Fragmented Nuclei (%): 17%
  Population Healthy Nuclei (%): 41%
  Population Hoechst High Intensity Objects (%): 21%
  Population Membrane Permeable-Phenotype (%): 9%
  Population Mitochondria Different-Phenotype (%): 25%
  Population Mitotic Cells (%): 71%
  Population Normal (%): 78%
  Population Pyknosed Nuclei (%): 40%
  Population Tubulin-Different-Phenotype (%): 82%
  Total Cell Count: 581
[2]
  Population Apoptotic (%): 23%
  Population Fragmented Nuclei (%): 2%
  Population Healthy Nuclei (%): 83%
  Population Hoechst High Intensity Objects (%): 9%
  Population Membrane Permeable-Phenotype (%): 3%
  Population Mitochondria Different-Phenotype (%): 64%
  Population Mitotic Cells (%): 76%
  Population Normal (%): 90%
  Population Pyknosed Nuclei (%): 14%
  Population Tubulin-Different-Phenotype (%): 98%
  Total Cell Count: 860
[3]
  Population Apoptotic (%): 29% and 75% and 67%
  Population Healthy Nuclei (%): 36% and 49%
  Population Hoechst High Intensity Objects (%): 18% and 11% and 13%
  Population Mitochondria Different-Phenotype (%): 39% and 100% and 98%
  Population Mitotic Cells (%): 70% and 24% and 32%
  Population Normal (%): 81% and 88% and 86%
  Population Pyknosed Nuclei (%): 38% and 43%
  Population Tubulin-Different-Phenotype (%): 79% and 97%
  Total Cell Count: 581 and 226 and 425
[4]
  Population Fragmented Nuclei (%): 6% and 3% and 2%
  Population Hoechst High Intensity Objects (%): 6% and 8% and 9%
  Population Membrane Permeable-Phenotype (%): 12% and 10% and 4%
  Population Mitochondria Different-Phenotype (%): 87% and 90% and 57%
  Population Mitotic Cells (%): 40% and 30% and 79%
  Population Normal (%): 93% and 91% and 90%
  Population Tubulin-Different-Phenotype (%): 91% and 100% and 99%
[5]
  Population Apoptotic (%): 43%
  Population Fragmented Nuclei (%): 21%
  Population Healthy Nuclei (%): 33%
  Population Hoechst High Intensity Objects (%): 19%
  Population Membrane Permeable-Phenotype (%): 7%
  Population Mitochondria Different-Phenotype (%): 64%
  Population Mitotic Cells (%): 56%
  Population Normal (%): 80%
  Population Pyknosed Nuclei (%): 45%
  Population Tubulin-Different-Phenotype (%): 78%
  Total Cell Count: 556
[6]
  Population Apoptotic (%): 34%
  Population Fragmented Nuclei (%): 2%
  Population Healthy Nuclei (%): 82%
  Population Hoechst High Intensity Objects (%): 9%
  Population Membrane Permeable-Phenotype (%): 2%
  Population Mitochondria Different-Phenotype (%): 81%
  Population Mitotic Cells (%): 65%
  Population Normal (%): 90%
  Population Pyknosed Nuclei (%): 14%
  Population Tubulin-Different-Phenotype (%): 98%
  Total Cell Count: 887
[7]
  Population Apoptotic (%): 55% and 82% and 67%
  Population Healthy Nuclei (%): 32% and 22% and 44%
  Population Hoechst High Intensity Objects (%): 19% and 13%
  Population Membrane Permeable-Phenotype (%): 10% and 2%
  Population Mitochondria Different-Phenotype (%): 63% and 100% and 98%
  Population Mitotic Cells (%): 44% and 17% and 32%
  Population Normal (%): 80% and 86%
  Population Pyknosed Nuclei (%): 42% and 69% and 48%
  Population Tubulin-Different-Phenotype (%): 80% and 91%
  Total Cell Count: 565 and 241 and 453
[8]
  Population Fragmented Nuclei (%): 6% and 3% and 4%
  Population Hoechst High Intensity Objects (%): 6% and 7%
  Population Membrane Permeable-Phenotype (%): 6% and 4%
  Population Mitochondria Different-Phenotype (%): 92% and 95% and 77%
  Population Normal (%): 93% and 92%
  Population Tubulin-Different-Phenotype (%): 94% and 95% and 98%
[9]
  Population Apoptotic (%): 87% and 71%
  Population Fragmented Nuclei (%): 14%
  Population Healthy Nuclei (%): 17% and 42%
  Population Hoechst High Intensity Objects (%): 13% and 11%
  Population Membrane Permeable-Phenotype (%): 0%
  Population Mitochondria Different-Phenotype (%): 100% and 99%
  Population Mitotic Cells (%): 12% and 28%
  Population Normal (%): 86% and 88%
  Population Pyknosed Nuclei (%): 68% and 49%
  Population Tubulin-Different-Phenotype (%): 92%
  Total Cell Count: 263 and 534
[10]
  Population Apoptotic (%): 86% and 89%
  Population Fragmented Nuclei (%): 6% and 7%
  Population Healthy Nuclei (%): 21% and 15%
  Population Hoechst High Intensity Objects (%): 12% and 9%
  Population Membrane Permeable-Phenotype (%): 2%
  Population Mitochondria Different-Phenotype (%): 91%
  Population Mitotic Cells (%): 13% and 10%
  Population Normal (%): 87% and 90%
  Population Pyknosed Nuclei (%): 71% and 76%
  Population Tubulin-Different-Phenotype (%): 85% and 70%
  Total Cell Count: 182 and 236
